Calls of active or inactive are those of the source. The calls are words filed in the database; no cut-off is given here.
Experiments:
[1] = Inhibition of sheep brain tubulin polymerization; parameters: species or system Ovis aries
Ovis aries [2] = organism: Ovis aries; assay: Inhibition of sheep brain tubulin polymerization at 10 uM
Outline: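 Microtubule protein from sheep brain, purified by two assembly/disassembly cycles (37 °C/0 °C), in 100 mM MES pH 6.6, 1 mM EGTA, 0.5 mM MgCl₂. Compounds in DMSO were tested at a single concentration, with incubation at 37 °C for 10 min and then 0 °C for 5 min before measuring assembly rate, following a modified Guénard protocol.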

Ovis aries [3] = organism: Ovis aries; assay: Inhibition of sheep brain tubulin polymerization at 17 uM
MIA PaCa-2 [4] = assay: Cytotoxicity against human MIAPaCa2 cells at 10^-6 M after 72 hrs by MTS assay; assay type: functional; conditions: MIA PaCa-2, 72 h, read-out: GI
MCF7 [5] = assay: Cytotoxicity against human MCF7 cells at 10^-5 M after 72 hrs by MTS assay; assay type: functional; conditions: MCF7, 72 h, read-out: GI
[6] = Cytotoxicity against human HL60R cells at 10^-6 M after 72 hrs by MTS assay; assay type: functional; conditions: read-out: GI
Outline: (§1)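 Cells grown in RPMI with 10% fetal calf serum, penicillin, streptomycin and fungizone under 5% CO₂. Plated in 96-well plates and dosed 24 h later with compound in DMSO (1% final DMSO; controls got DMSO alone). After 72 h, MTS was added for 3 h at 37 °C and A490 read. Inhibition = (1 − OD treated/OD control) × 100, in triplicate.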

OVCAR-8 [7] = assay: Cytotoxicity against human OVCAR8 cells at 10^-6 M after 72 hrs by MTS assay; assay type: functional; conditions: OVCAR-8, 72 h, read-out: GI
Outline: (§2)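 Preliminary screen at 10^-5 and 10^-6 M. Cells were grown in RPMI with 10% fetal calf serum plus penicillin, streptomycin and fungizone under 5% CO₂, plated in 96-well plates, and dosed 24 h later from DMSO stocks (1% DMSO final, same in controls). After 72 h, MTS was added for 3 h at 37 °C and absorbance read at 490 nm. Inhibition was calculated as (1 − OD treated/OD control) × 100, in triplicate.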

A549 [8] = assay: Cytotoxicity against human A549 cells at 10^-6 M after 72 hrs by MTS assay; assay type: functional; conditions: A549, 72 h, read-out: GI; outline: as §1
HL-60 [9] = assay: Cytotoxicity against human HL60 cells at 10^-5 M after 72 hrs by MTS assay; assay type: functional; conditions: HL-60, 72 h, read-out: GI; outline: as §1
[10] = Cytotoxicity against human MDA231 cells at 10^-5 M after 72 hrs by MTS assay; assay type: functional; conditions: MDA-MB-231, 72 h, read-out: GI; outline: as §2
SF-268 [11] = assay: Cytotoxicity against human SF268 cells at 10^-6 M after 72 hrs by MTS assay; assay type: functional; conditions: SF-268, 72 h, read-out: GI; outline: as §2
HT-29 [12] = assay: Cytotoxicity against human HT-29 cells at 10^-6 M after 72 hrs by MTS assay; assay type: functional; conditions: HT-29, 72 h, read-out: GI; outline: as §1
A549 [13] = assay: Cytotoxicity against human A549 cells at 10^-5 M after 72 hrs by MTS assay; assay type: functional; conditions: A549, 72 h, read-out: GI; outline: as §1
PC-3 [14] = assay: Antiproliferative activity against human PC3 cells after 72 hrs by MTS assay; assay type: functional, cell-based; conditions: PC-3, 72 h
Outline: (§3)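 Cell lines grown in RPMI with 10% fetal calf serum plus penicillin, streptomycin and fungizone under 5% CO2. Compounds in DMSO (1% final; controls got DMSO alone) were added 24 h after plating. After 72 h exposure, MTS was added for 3 h at 37 °C and A490 read. Inhibition = (1 − OD treated/OD control)×100, in triplicate. IC50s came from separate duplicate dose-response experiments.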

PC-3 [15] = assay: Cytotoxicity against human PC3 cells at 10^-6 M after 72 hrs by MTS assay; assay type: functional; conditions: PC-3, 72 h, read-out: GI; outline: as §2
SK-OV-3 [16] = assay: Cytotoxicity against human SKOV3 cells at 10^-5 M after 72 hrs by MTS assay; assay type: functional; conditions: SK-OV-3, 72 h, read-out: GI; outline: as §2
MCF7 [17] = assay: Cytotoxicity against human MCF7 cells at 10^-6 M after 72 hrs by MTS assay; assay type: functional; conditions: MCF7, 72 h, read-out: GI
[18] = Antiproliferative activity against human HL60R cells after 72 hrs by MTS assay; assay type: functional, cell-based
K562 [19] = assay: Antiproliferative activity against human K562 cells after 72 hrs by MTS assay; assay type: functional, cell-based; conditions: K562, 72 h; outline: as §3
HL-60 [20] = assay: Antiproliferative activity against human HL60 cells after 72 hrs by MTS assay; assay type: functional, cell-based; conditions: HL-60, 72 h; outline: as §3
K562 [21] = assay: Cytotoxicity against human K562 cells at 10^-6 M after 72 hrs by MTS assay; assay type: functional; conditions: K562, 72 h, read-out: GI; outline: as §1
HCT-15 [22] = assay: Cytotoxicity against human HCT15 cells at 10^-5 M after 72 hrs by MTS assay; assay type: functional; conditions: HCT-15, 72 h, read-out: GI; outline: as §1
HCT-116 [23] = assay: Cytotoxicity against human HCT116 cells at 10^-5 M after 72 hrs by MTS assay; assay type: functional; conditions: HCT-116, 72 h, read-out: GI; outline: as §1
K562 [24] = assay: Cytotoxicity against human K562 cells at 10^-5 M after 72 hrs by MTS assay; assay type: functional; conditions: K562, 72 h, read-out: GI; outline: as §1
OVCAR-8 [25] = assay: Antiproliferative activity against human OVCAR8 cells after 72 hrs by MTS assay; assay type: functional, cell-based; conditions: OVCAR-8, 72 h; outline: as §3
SF-268 [26] = assay: Cytotoxicity against human SF268 cells at 10^-5 M after 72 hrs by MTS assay; assay type: functional; conditions: SF-268, 72 h, read-out: GI; outline: as §2
HCT-15 [27] = assay: Cytotoxicity against human HCT15 cells at 10^-6 M after 72 hrs by MTS assay; assay type: functional; conditions: HCT-15, 72 h, read-out: GI; outline: as §1
PC-3 [28] = assay: Cytotoxicity against human PC3 cells at 10^-5 M after 72 hrs by MTS assay; assay type: functional; conditions: PC-3, 72 h, read-out: GI; outline: as §2
[29] = Cytotoxicity against human HL60R cells at 10^-5 M after 72 hrs by MTS assay; assay type: functional, HL-60; conditions: read-out: GI; outline: as §1
HCT-116 [30] = assay: Cytotoxicity against human HCT116 cells at 10^-6 M after 72 hrs by MTS assay; assay type: functional; conditions: HCT-116, 72 h, read-out: GI; outline: as §1
HCT-15 [31] = assay: Antiproliferative activity against human HCT15 cells after 72 hrs by MTS assay; assay type: functional, cell-based; conditions: HCT-15, 72 h; outline: as §3
SF-268 [32] = assay: Antiproliferative activity against human SF268 cells after 72 hrs by MTS assay; assay type: functional, cell-based; conditions: SF-268, 72 h; outline: as §3
[33] = Cytotoxicity against human MDA231 cells at 10^-6 M after 72 hrs by MTS assay; assay type: functional; conditions: MDA-MB-231, 72 h, read-out: GI; outline: as §2
MIA PaCa-2 [34] = assay: Cytotoxicity against human MIAPaCa2 cells at 10^-5 M after 72 hrs by MTS assay; assay type: functional; conditions: MIA PaCa-2, 72 h, read-out: GI
SK-OV-3 [35] = assay: Antiproliferative activity against human SKOV3 cells after 72 hrs by MTS assay; assay type: functional, cell-based; conditions: SK-OV-3, 72 h; outline: as §3
[36] = Antiproliferative activity against human MDA231 cells after 72 hrs by MTS assay; assay type: functional, cell-based; conditions: MDA-MB-231, 72 h; outline: as §3
HT-29 [37] = assay: Cytotoxicity against human HT-29 cells at 10^-5 M after 72 hrs by MTS assay; assay type: functional; conditions: HT-29, 72 h, read-out: GI; outline: as §1
OVCAR-8 [38] = assay: Cytotoxicity against human OVCAR8 cells at 10^-5 M after 72 hrs by MTS assay; assay type: functional; conditions: OVCAR-8, 72 h, read-out: GI; outline: as §2
HL-60 [39] = assay: Cytotoxicity against human HL60 cells at 10^-6 M after 72 hrs by MTS assay; assay type: functional; conditions: HL-60, 72 h, read-out: GI; outline: as §1
SK-OV-3 [40] = assay: Cytotoxicity against human SKOV3 cells at 10^-6 M after 72 hrs by MTS assay; assay type: functional; conditions: SK-OV-3, 72 h, read-out: GI; outline: as §2

Structure (SMILES) | tubulin polymerization inhibition call (active/not active) (Ovis aries [2]) | inhibition of growth at 1 µM (MIA PaCa-2 [4]) | inhibition of growth at 10 µM (MCF7 [5]) | inhibition of growth at 1 µM [6] | inhibition of growth at 1 µM (OVCAR-8 [7]) | inhibition of growth at 1 µM (A549 [8]) | inhibition of growth at 10 µM (HL-60 [9]) | inhibition of growth at 10 µM [10] | inhibition of growth at 1 µM (SF-268 [11]) | inhibition of growth at 1 µM (HT-29 [12]) | inhibition of growth at 10 µM (A549 [13]) | IC50 (PC-3 [14]) | inhibition of growth at 1 µM (PC-3 [15]) | inhibition of growth at 10 µM (SK-OV-3 [16]) | inhibition of growth at 1 µM (MCF7 [17]) | IC50 [18] | IC50 (K562 [19]) | IC50 (HL-60 [20]) | inhibition of growth at 1 µM (K562 [21]) | inhibition of growth at 10 µM (HCT-15 [22]) | other results
COc1ccc(C(=O)c2cc(OC)c(OC)c(OC)c2)cc1O [PHENSTATIN] | Active |  |  |  |  |  |  |  |  |  |  |  |  |  |  |  |  |  |  |  | IC50 [1]: 7.9 µM
COc1ccc(C(=C(CO)CO)c2cc(OC)c(OC)c(OC)c2)cc1O | inactive |  |  |  |  |  |  |  |  |  |  |  |  |  |  |  |  |  |  |  | inhibition (Ovis aries [3]): Active
COc1ccc(C(=C(COC(C)=O)COC(C)=O)c2cc(OC)c(OC)c(OC)c2)cc1O | inactive | 0% | 34% | 1% | 0% | 1% | 74% | 75% | 16% | 0% | 67% | 0.27 µM | 14% | 84% | 5% | 2.72 µM | 0.18 µM | 0.68 µM | 25% | 77% | inhibition of growth at 10 µM (HCT-116 [23]): 59%; inhibition of growth at 10 µM (K562 [24]): 78%; IC50 (OVCAR-8 [25]): 1.9 µM; inhibition of growth at 10 µM (SF-268 [26]): 71%; inhibition of growth at 1 µM (HCT-15 [27]): 18%; inhibition of growth at 10 µM (PC-3 [28]): 78%; inhibition of growth at 10 µM [29]: 90%; inhibition of growth at 1 µM (HCT-116 [30]): 0%; IC50 (HCT-15 [31]): 0.68 µM; IC50 (SF-268 [32]): 0.97 µM; inhibition of growth at 1 µM [33]: 0%; inhibition of growth at 10 µM (MIA PaCa-2 [34]): 51%; IC50 (SK-OV-3 [35]): 0.07 µM; IC50 [36]: 1.03 µM; inhibition of growth at 10 µM (HT-29 [37]): 63%; inhibition of growth at 10 µM (OVCAR-8 [38]): 94%; inhibition of growth at 1 µM (HL-60 [39]): 15%; inhibition of growth at 1 µM (SK-OV-3 [40]): 71%
COc1cc(C(=C(CO)CO)c2ccc3ccccc3c2)cc(OC)c1OC | inactive | 0% | 51% | 11% | 0% | 3% | 75% | 88% | 14% | 0% | 67% | 0.76 µM | 10% | 64% | 8% | 1.68 µM | 0.17 µM | 0.78 µM | 24% | 82% | inhibition of growth at 10 µM (HCT-116 [23]): 68%; inhibition of growth at 10 µM (K562 [24]): 83%; IC50 (OVCAR-8 [25]): 4.47 µM; inhibition of growth at 10 µM (SF-268 [26]): 85%; inhibition of growth at 1 µM (HCT-15 [27]): 19%; inhibition of growth at 10 µM (PC-3 [28]): 75%; inhibition of growth at 10 µM [29]: 89%; inhibition of growth at 1 µM (HCT-116 [30]): 0%; IC50 (HCT-15 [31]): 0.39 µM; IC50 (SF-268 [32]): 1.25 µM; inhibition of growth at 1 µM [33]: 5%; inhibition of growth at 10 µM (MIA PaCa-2 [34]): 54%; IC50 (SK-OV-3 [35]): 6.84 µM; IC50 [36]: 0.81 µM; inhibition of growth at 10 µM (HT-29 [37]): 71%; inhibition of growth at 10 µM (OVCAR-8 [38]): 67%; inhibition of growth at 1 µM (HL-60 [39]): 17%; inhibition of growth at 1 µM (SK-OV-3 [40]): 5%
